Sampled rows, rich in hits. Any-hit rate of the full collection: about 3.7%.
procasp7 counter = counter-screen: procaspase-7 (human) activation; P55210; recombinant procaspase-7, Ac-DEVD-pNA absorbance 405 nm; D23A/D198A/D206A triple mutant, cannot self-cleave; scale: DMSO 0, 5 µM enzyme 100; activation, % at 8.5 µM; hit rate 0.093% among 330,000; AID 463210;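 active = percent activation above the screen-wide mean plus 3 SD, cut at about 25% in these data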
Target sequence (P55210 whole entry D23A/D198A/D206A): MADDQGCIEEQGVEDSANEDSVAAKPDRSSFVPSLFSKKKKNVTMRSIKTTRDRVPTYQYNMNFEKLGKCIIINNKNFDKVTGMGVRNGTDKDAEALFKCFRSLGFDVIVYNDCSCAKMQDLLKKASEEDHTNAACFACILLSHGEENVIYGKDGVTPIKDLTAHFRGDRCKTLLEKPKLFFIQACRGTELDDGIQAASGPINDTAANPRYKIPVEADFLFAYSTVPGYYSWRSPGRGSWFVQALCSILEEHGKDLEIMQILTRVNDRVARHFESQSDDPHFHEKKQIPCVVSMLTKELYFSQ
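Replicates: singlicate. Assay system: Procaspase-7 triple mutant (PC-7 D3A). Signal: 405 nm absorbance of p-nitroaniline. Times: 1 h preincubation, 2 h reaction. Buffer or medium: Zinc-free HEPES pH 7.4 with 300 mM NaCl, 0.01% Triton X-100. Also added: DEVD-pNA substrate. Benchmarks: DMSO wells as 0%, DMSO with 5 µM added PC-7 as 100%.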
NR3A LBD binder = NR3A (human) ligand-binding domain modulation; hit rate 2.5% among 340,000; NR3A LBD differential scanning fluorimetry, Tm shift; 0% = protein alone, 100% = glycine-bound protein; Tm shift relative to glycine control, % at 25 µM;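 active = melting temperature shift of at least 10% of the positive control shift, at one fixed dose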
aDG glyco act = increases alpha dystroglycan glycosylation; Pro5-aDG cells, alpha-DG glycosylation AlphaScreen (IIH6); 0% Pro5, 100% B10-LARGE cell signal; activation, % at 10 µM; hit rate 0.22% among 360,000;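 active = activation of at least 8% versus controls, or a plate z-score of at least 8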;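 also: Pro5 are CHO cells carrying HIG-tagged alpha-DG that lacks glycosylation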
MPTP block = inhibitors of mitochondrial permeability transition pore; isolated mouse mitochondria, Ca2+ swelling absorbance, 30 min; inhibition, % at 10 µM; hit rate 1.4% among 360,000; AID 602449;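 active = inhibition of 50% or more, scaled per plate between neutral and stimulator controls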;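 also: 0% = DMSO wells given calcium and 100% = 1 mM EGTA wells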
procasp3 activ = activates human procaspase-3; P42574; recombinant procaspase-3 D3A, Ac-DEVD-pNA absorbance 405 nm; activation, % at 8.5 µM; hit rate 0.11% among 330,000;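 active = activation above the mean of all tested compounds plus 3 SD, cut at about 21% in these data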;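 also: 0% = DMSO alone and 100% = DMSO wells spiked with extra 5 µM PC-3 D3A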
Target sequence (P42574 whole entry D9A/D28A/D175A): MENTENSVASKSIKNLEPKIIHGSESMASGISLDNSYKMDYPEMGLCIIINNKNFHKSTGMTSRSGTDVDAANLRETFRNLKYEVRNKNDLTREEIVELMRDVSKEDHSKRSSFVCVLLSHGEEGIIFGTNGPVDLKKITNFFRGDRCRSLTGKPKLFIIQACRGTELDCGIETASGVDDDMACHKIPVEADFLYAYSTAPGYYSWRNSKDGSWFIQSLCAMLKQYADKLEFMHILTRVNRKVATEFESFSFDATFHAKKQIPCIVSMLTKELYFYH
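Compound: 8.5 µM single point, 0.8% DMSO / Material: Autoprocessing-dead procaspase-3 D3A mutant enzyme / Timing: 1 h preincubation plus 2 h reaction at 25 °C / Medium: Zinc-free HEPES/NaCl buffer with 0.01% Triton X-100 at pH 7.4 / Technique: 405 nm absorbance of p-nitroaniline, reads at 0 and 120 min / Repeats: one well per compound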
The depositor's hits bear a star; x = no result given; ! = not active in a repeat.

SMILES	procasp7 counter	NR3A LBD binder	aDG glyco act	MPTP block	procasp3 activ
CCCCOn1c(C)c(C(=O)OCC)c2c3no[n+]([O-])c3ccc21	-9.0	1.4	-0.3	2.4	2.7
COc1ccc(C(=O)Nn2c(SCc3cccc([N+](=O)[O-])c3)nc3ccccc3c2=O)cc1	-2.6	17.4*	0.0	0.5	-0.5
CC(C)(C)OC(=O)N1CCC(NC(=O)c2[nH]cnc2C(=O)Nc2ccc(Cl)cc2)CC1	-0.8	27.0*	0.4	-0.6	7.1
O=C(O)CCC(=O)Nc1cccc(-c2csc(-c3ccccc3)n2)c1	-3.5	9.1	-0.1	-0.9	-0.5
CCOC(=O)/C(C#N)=C/c1ccc(OC(=O)c2ccco2)c(OCC)c1	4.6	10.3*	0.0	1.6	0.8
CN1CCN(S(=O)(=O)c2ccc(Cl)cc2)CC1	-5.0	14.0*!	-0.1	-0.1	2.8
Nn1c(SCC(=O)Nc2ccc3c(c2)OCO3)nnc1-c1ccccc1	5.0	2.4	0.3	-0.3	7.0
COC(=O)Nc1cc(C)nc2ccccc12	-1.2	-0.9	-0.1	1.0	7.8
CC(C)(C)N1C(=O)c2ccc(C(=O)Nc3ccc(-c4nc5ccccc5[nH]4)cc3)cc2C1=O	4.3	34.7*	-0.4	8.2	-1.6
O=C(CC1S/C(=N\S(=O)(=O)c2ccccc2)N(c2ccccc2)C1=O)Nc1ccc(F)cc1 (configuration not stated)	-3.9	10.1*	0.2	-0.9	-18.4
CCOc1ccc(Nc2ncnc3c2cnn3Cc2ccccc2)cc1	4.3	-36.9	0.5	-0.3	-6.6
O=C(NCC1CCCO1)C1CCN(C(=O)c2ccc(Br)cc2)CC1 (configuration not stated)	-0.5	13.7*	-0.1	-0.3	3.6
Cc1ccc(SCC(=O)Nc2ccc(-c3nc4ccccc4[nH]3)cc2)cc1	-3.8	35.1*	0.2	6.4	-2.0
N#CCc1ccc(-c2cccc3nccn23)cc1	x	x	0.0	-2.1	x
CCOc1ccc2[nH]c(C(=O)N/N=C/c3ccc(OC)cc3)cc2c1	x	x	-0.1	-0.3	x
COc1ccc(NC(=O)CC2Oc3ccccc3NC2=O)c(OC)c1 (configuration not stated)	-3.5	3.3	0.0	-0.7	3.4
CC1=NN(c2ccc(F)cc2)C(=O)C1C(c1cccc(O)c1)c1c(C)[nH]n(-c2ccc(F)cc2)c1=O (configuration not stated)	8.3	6.4	-0.3	3.1	0.3
Cc1ccc(S(=O)(=O)N2CCC[C@H]2C(=O)OCC(=O)Nc2ccc3c(c2)OCO3)cc1	-2.4	0.5	-0.3	0.5	1.9
C#CCOC(=O)Nc1cc(C)n(-c2ccccc2)n1	6.3	-0.7	-0.1	-0.3	-9.5
CC1(C(=O)NS(=O)(=O)C2CC2)CCN(C(=O)c2ccccc2F)C1 (configuration not stated)	x	x	0.0	0.2	x
CC1(C)CC(=O)c2c(O)cc(OCC(=O)Nc3ccc(S(N)(=O)=O)cc3)cc2O1	-0.1	-3.0	-0.2	-0.3	3.5
O=S(=O)(Nc1ccc(-c2csc(-c3ccccc3)n2)cc1)c1ccccc1	1.4	20.4*	0.1	4.6	-1.4
O=C(CCN1CCN(CCO)CC1)Nc1ccc(OCc2ccccc2)cc1	7.9	0.6	0.0	1.0	4.8
N#Cc1ccc(-c2csc(NC(=O)/C=C/c3cccs3)n2)cc1	5.4	1.8	0.1	46.0	5.1
O=C(CSc1ncc(-c2ccc(F)cc2)[nH]1)Nc1cccc(O)c1	-6.3	16.4*	-0.1	0.4	4.2
SMILES	procasp7 counter	NR3A LBD binder	aDG glyco act	MPTP block	procasp3 activ
Nc1nc(=S)[nH]c2c1C1(CCCCC1)Cc1ccccc1-2	-1.5	13.4*	0.3	0.5	-4.7
CCN(CC)CC(=O)Nc1ccc(-c2nc3cc(NC(=O)CN(CC)CC)ccc3o2)cc1	10.4	0.5	1.0	-1.4	-1.4
Cc1ccc(Nc2nc3ccccc3o2)cc1F	-1.2	12.1*	0.1	2.3	-5.8
Clc1ccc2c(c1)c1cc(Cl)ccc1n2CN1CCOCC1	7.1	10.7*	-0.2	1.3	5.6
O=C(NCCC(=O)N1CCN(c2ccc(F)cc2)CC1)c1ccco1	x	2.1	-0.1	-0.6	x
NC1=NC2(CCCCC2)N(c2ccc(F)cc2)C(N)=N1	-8.3	20.1*	0.1	-1.4	-3.0
O=C(CSc1nc2cc3ccccc3cc2[nH]1)Nc1ccc(F)cc1	-2.4	17.3*	0.5	47.0	3.5
CC(C)(C)CC(=O)NC(=S)Nc1ccccc1C(F)(F)F	2.0	14.0*	0.4	2.9	-9.7
Cc1cccc2cc3c(N)c(C#N)sc3nc12	-6.1	35.5*	0.0	15.3	-16.1
O=C(O)CC1Cc2ccccc2C1C(=O)O (configuration not stated)	x	-1.4	0.0	-0.7	x
O=C(O)CCCCCN1C(=O)/C(=C/c2cn(-c3ccccc3)nc2-c2cccs2)SC1=S	x	20.4*	-0.3	9.1	x
N#Cc1c(N)n(C2OC(CO)C(O)C2O)c2ncnc(N)c12 (configuration not stated)	x	-1.0	0.5	-0.4	x
CN1CCN(S(=O)(=O)c2ccc(-c3ccc(Cl)cc3)cc2)CC1	3.5	2.8	0.1	0.7	-1.6
O=C(OCc1ccccc1)N1CCC2CC1c1c2cccc1N1CCOCC1 (configuration not stated)	x	x	-0.2	0.1	x
Cc1ccc(-c2cc(-c3ccccc3Cl)[nH]n2)c(O)c1	4.5	12.2*	0.3	17.6	-3.4
O=C(NCCNC(=O)Nc1ccc(Cl)cc1)Nc1ccc(Cl)cc1	x	21.9*	-0.1	3.6	x
COc1ccc(C(=O)/C=C/c2cn(CN3CCN(C)CC3)c3ccccc23)cc1	-41.0	35.6*	0.6	40.8	-31.3
Cc1ccc(N2CC(C(=O)Nc3ncc([N+](=O)[O-])s3)CC2=O)cc1 (configuration not stated)	-14.9	-8.3	0.4	6.8	-10.0
COc1cc(NC(=O)c2ccc(-c3cccc(F)c3)o2)ccc1NC(=O)c1ccccc1Cl	-3.6	23.2*	0.7	0.2	8.5
CCCCNC(=O)CC1Nc2ccccc2NC1=O (configuration not stated)	7.2	20.1*	0.1	-1.3	5.7
CCOC(=O)C1CCN(C(=O)COC(=O)CSc2ccc(C(N)=O)cc2[N+](=O)[O-])CC1	-18.1	0.2	0.2	-0.6	-3.0
O=C(Nc1csnn1)c1csnn1	-11.2	15.0*	-0.1	-0.9	-9.8
Nc1cc(-c2ccncc2)c[nH]c1=O	-7.0	12.9*	-0.1	-1.2	-15.8
C=C1[C@@H](CCO)N(S(=O)(=O)C(C)(C)C)C[C@@H]1C	x	0.7	-0.2	1.0	x
O=C(Cn1cc(/C=N/NC(=O)c2ccccc2Br)c2ccccc21)Nc1ccc(F)cc1	2.7	10.0*	1.7	8.2	2.5
Cc1sc2ncnc(N/N=C/c3cccc(O)c3)c2c1C	-9.3	13.4*	0.0	3.5	-9.0
